From PubChem BioAssay
In the library only some 3.5% were active in any assay of this set; here they are far more common.
RGS4 block: human RGS4 inhibition; AID 463165; P49798; HEK293 M3R/RGS4 inducible, Fluo-4 calcium flux; stronger effect = higher value; triggered by carbachol at its EC20; B-score at 10 µM; 0.45% of 310,000 active;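 active = B-score, a plate-corrected calcium signal, over three deviations above library mean, with baseline fluorescence within five deviations of library mean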;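 also: RGS4 expression induced by doxycycline in cells with stable M3 receptor; B-score is computed from the integrated fluorescence ratio over baseline after carbachol; higher B-score means a larger calcium signal and so more RGS4 inhibition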
MrgX1 antag: human MrgX1 receptor antagonism, primary screen; B-score at 10 µM; MRGX1-HEK293 calcium flux, Fluo-4, BAM8-22 antagonism; stronger effect = lower value; 1.3% of 310,000 active; Q96LB2; AID 588676;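 active = calcium-response B-score plate-corrected more than 3 library SD below zero, starting fluorescence within 5 deviations, no agonist response on first addition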;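 also: peak minus trough fluorescence over baseline after final BAM8-22 challenge near maximal dose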
Target sequence (Q96LB2 whole entry, looked up): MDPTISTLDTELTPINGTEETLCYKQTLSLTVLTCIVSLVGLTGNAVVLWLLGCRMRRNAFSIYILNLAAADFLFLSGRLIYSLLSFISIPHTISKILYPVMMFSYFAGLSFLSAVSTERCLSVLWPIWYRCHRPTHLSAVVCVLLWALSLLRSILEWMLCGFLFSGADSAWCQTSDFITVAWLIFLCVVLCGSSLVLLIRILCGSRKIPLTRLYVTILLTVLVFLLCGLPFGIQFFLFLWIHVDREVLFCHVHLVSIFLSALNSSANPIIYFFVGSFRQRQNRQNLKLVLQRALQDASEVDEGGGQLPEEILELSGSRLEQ
RGS4 act: potentiators or activators of RGS4 | 0.92% of 310,000 active | B-score at 10 µM | HEK293 M3R/inducible RGS4, carbachol calcium flux Fluo4; stronger effect = lower value;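 active = B-score of the integrated calcium signal more than 4 SD below the library mean, with starting fluorescence not abnormally high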;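 also: negative B-score means reduced calcium response which marks RGS4 activation or potentiation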
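Assay system: HEK293 FlpIn-TREx cells, stable M3R, doxycycline-inducible RGS4 / Probe or stimulus: carbachol, ECmax concentration / Times: overnight RGS4 induction, 30 min dye load 37 °C, 20 min compound RT / Signal: kinetic calcium fluorescence imaging with Fluo4-AM dye, 2 µM / Measure: Agonist-evoked peak-minus-minimum fluorescence over baseline, integrated ratio, B score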
MrgX1 allo act: allosterically activates human MrgX1 receptor signaling. 0.63% of 310,000 active. Q96LB2. B-score at 10 µM. AID 588675. MrgX1-HEK293, Fluo-4 calcium flux, FDSS; stronger effect = higher value;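 active = plate-corrected calcium response at least 3 library SD above typical, normal starting fluorescence, not activating the receptor alone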;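 also: compound read alongside a low EC10 to EC30 dose of BAM8-22 agonist; peak minus trough fluorescence over baseline measured at the second addition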
MrgX1 agonist: agonists of human MrgX1 receptor; Q96LB2; MrgX1-HEK293 cells, Fluo-4 calcium fluorescence, agonist mode; stronger effect = higher value; B-score at 10 µM; 0.44% of 310,000 active;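 active = calcium response B-score plate-corrected fluorescence ratio at least 3 library SD, with starting fluorescence B-score inside 5 SD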
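System: HEK293 cells stably expressing human MrgX1 receptor; Dosing: test compound in the initial addition of three; Schedule: overnight plating, then 30 min 37 °C plus 30 min room-temperature dye loading; Detection: kinetic calcium dye fluorescence, Fluo-4 NW; Controls: per-plate positive and negative controls for Z′ factor.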
Active calls of the source: *; i = inactive; . = no result shown.

SMILES	RGS4 block	MrgX1 antag	RGS4 act	MrgX1 allo act	MrgX1 agonist
CC(=O)Nc1ccc(C2=NN(C)C(=NCc3ccccc3)SC2)cc1	i	i	i	7.7*	i
CCOC(=O)c1c(-c2ccc(C)o2)csc1NC(=O)CN1CCCCC1	i	i	i	i	i
CN(c1ccccc1)P(=O)(N(C)c1ccccc1)N(C)c1ccccc1	i	i	-11*	i	i
Cc1nn(CC(=O)Nc2ccc(C(C)C)cc2)c(C)c1[N+](=O)[O-]	i	-7.1*	i	i	i
CCCCOC(=O)c1ccc(NC(=O)Nc2ccc(OC)c(OC)c2)cc1	i	i	-7*	i	i
CCOC(=O)C1CCN(S(=O)(=O)c2ccc3c(c2)CCCN3C(C)=O)CC1	i	i	i	i	i
COc1cc2c(cc1OC)CN(C(=O)C1CCCN1S(=O)(=O)c1ccc(C)cc1)CC2 (configuration not stated)	i	i	i	i	i
O=C(CN1CCN(C(=O)c2ccco2)CC1)N1CCc2[nH]c3ccccc3c2C1	i	-5.9*	i	i	i
CCC1CCCCN1S(=O)(=O)c1ccc(C(=O)Nc2nnc(-c3cccs3)o2)cc1 (configuration not stated)	.	i	.	i	65*
O=C(Nc1ccc([N+](=O)[O-])cc1)Nc1ccc(Cl)cc1F	i	-4.9*	i	i	i
Cc1cc(NC(=O)CSCC(=O)OC(C)C(=O)N(C)Cc2ccccc2)no1 (configuration not stated)	i	-7.4*	i	i	i
CN1CCN(CCC(=O)N2c3ccccc3Sc3ccc(Cl)cc32)CC1	i	i	i	i	i
CCCOc1ccc(C(=O)N/N=C/c2ccc(-c3ccc(S(=O)(=O)Nc4ncccn4)cc3)o2)cc1	i	i	i	i	29*
O=C(O)CCC(NC(=O)C1CCCN1C(=O)OCc1ccccc1)C(=O)O (configuration not stated)	i	-6.4*	i	i	i
CCN(CC)CCCNC(=O)CSc1c2c(nc3cc(Cl)ccc13)CCCC2	i	i	-7.2*	i	i
COc1ccc(C)cc1Nc1n[n+](-c2ccccc2)c(-c2cc([N+](=O)[O-])cc(OC)c2O)s1	i	-6*	i	i	i
CCN(C(=O)COC(=O)/C=C/c1ccccc1)C1CCCCC1	i	i	i	i	i
N#C/C(=C(/O)CCl)c1nc(-c2ccccc2)cs1	i	-6.1*	i	i	i
COc1ccc(C(CNC(=O)c2cccc(S(=O)(=O)NCc3ccccc3)c2)N(C)C)cc1 (configuration not stated)	i	i	i	i	i
CC1(NC(=O)CC[N+](C)(C)CCO)CS(=O)(=O)CC1S(=O)(=O)[O-] (configuration not stated)	i	-5.3*	i	i	i
COc1ccc(C)cc1NC(=O)CN1C(=O)COc2ccc(C)cc21	i	i	i	i	i
CCCOc1ccc(C(C(=O)OCCN(CC)CC)c2ccccc2)cc1 (configuration not stated)	i	-4.6*	-7.4*	i	i
Cc1ccc(/C=N/NC(=O)Cc2cccn2C)s1	i	i	i	6.5*	i
CC(C)=CCC12Oc3cc(O)ccc3C1(O)Oc1cc3c(c(O)c1C2=O)C=CC(C)(C)O3 (configuration not stated)	i	i	-7.3*	i	i
COc1ccc(C2CC(c3ccccc3)Nc3nc(NC(=O)c4ccco4)nn32)cc1 (configuration not stated)	i	i	i	i	i
SMILES	RGS4 block	MrgX1 antag	RGS4 act	MrgX1 allo act	MrgX1 agonist
COC(=O)c1c(N2C(=O)[C@H]3[C@@H](C2=O)[C@]2(C(=O)Nc4ccccc42)N2CCC[C@@H]32)sc(C)c1C	i	i	i	i	i
CN(C)c1ccc(/C=C2\C(=N)N3C(=NC2=O)Sc2cc(S(C)(=O)=O)ccc23)cc1	i	i	i	i	29*
CC1CC(=O)c2c(cc3c(-c4c(O)cc(O)c5c(O)c6c(cc45)OC(C)CC6=O)c(O)cc(O)c3c2O)O1 (configuration not stated)	i	-6.8*	i	i	i
CCc1cccc(C)c1NS(=O)(=O)Cc1ccccc1	i	i	i	i	i
CCn1c(C)cs/c1=N\S(=O)(=O)c1ccccc1	i	i	i	i	i
Cc1ccc(S(=O)(=O)N2[C@@H](c3ccc(F)cc3)C(C(=O)O)=CC[C@H]2c2cccc(C)c2)cc1	.	i	.	i	i
CN(C)CCN(C(=O)c1ccc(S(=O)(=O)N(C)c2ccccc2)cc1)c1nc2cc3c(cc2s1)OCCO3	i	i	-7.8*	i	i
